Laboratory results published in ChEMBL document CHEMBL4610001 (J Med Chem, 2020).
The source made the active and inactive calls. No cut-off for these calls is given here.

What was measured:
[1] = target: T1, Lysophosphatidic acid receptor 1 (Homo sapiens, UniProt Q92633); assay: Agonist activity at LPA1 receptor (unknown origin) stably expressed in rat RH7777 cells assessed as increase in intracellular calcium level at 10 uM by Fluo-4 NW dye based fluorescence assay; format: functional, cell-based
Outline: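 LPA1-stably transfected RH7777 hepatoma cells on poly-D-lysine, 50000 cells/well, cultured overnight. Loaded with Fluo-4 NW plus […] for 30 min at 37°C, then 30 min at rt. Compound added at 120 s of a 240 s read (ex 494/em 525 nm). Response taken as maximum minus baseline, relative to the 10 μM LPA control; ionomycin 10 μM also included. Run in triplicate.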

[2] = target: T1, Lysophosphatidic acid receptor 1; assay: Agonist activity at LPA1 receptor (unknown origin) stably expressed in rat RH7777 cells assessed as increase in intracellular calcium level by Fluo-4 NW dye based fluorescence assay; format: functional, cell-based
[3] = Stability of the compound in PBS at pH 7.4 assessed as parent compound remaining incubated up to 8 hrs by HPLC-MS; format: physicochemical; details: read-out: Stability
Outline: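 Compound from a 25 mM DMSO stock was diluted into PBS pH 7.4 and kept at rt. Parent compound remaining at each time point was measured by HPLC-MS in SIM mode, with peak area normalised to an internal standard.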

[4] = Stability of the compound in culture medium assessed as parent compound remaining incubated for up to 8 hrs by HPLC-MS; format: physicochemical; details: read-out: Stability
Outline: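 Compound from a 50 mM DMSO stock was added to culture medium pre-warmed to 37°C and incubated at 37°C. Aliquots were quenched in cold acetonitrile, iced 10 min and centrifuged. Supernatants were analysed by HPLC-MS in SIM mode, with peak area normalised to an internal standard.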

[5] = target: Lysophosphatidic acid receptor 1 (Rattus norvegicus) (UniProt P61794); assay: Agonist activity at LPA1 receptors in Wistar rat DRG neurons assessed as increase in calcium influx at 500 nM measured after 10 secs in presence of capsaicin by Fluo-4 NW dye based inverted microscopic method; format: functional
[6] = target: Lysophosphatidic acid receptor 1 (Rattus norvegicus) (UniProt P61794); assay: Induction of LPA1 receptor desensitization in Wistar rat DRG neurons assessed as reduction in neuronal activity at 10 uM treated for 15 secs twice with 4 mins interval in presence of capsazepine by microelectrode Array
Outline: (§1)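 Neonatal Wistar rat DRG neurons, cultured 48 h on poly-L-lysine/laminin-coated 60-electrode MEA chips. Compound perfused at 10 μM final for 15 s at 2 mL/min. Extracellular activity recorded at 25 kHz; output is mean spike frequency.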

[7] = target: Lysophosphatidic acid receptor 1 (Rattus norvegicus) (UniProt P61794); assay: Induction of LPA1 receptor desensitization in Wistar rat DRG neurons assessed as reduction in calcium influx at 10 uM treated twice after 10 secs in presence of capsaicin by Fluo-4 NW dye based inverted microscopic method; format: functional
Outline: (§2)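 DRG neurons from 3–5-day-old Wistar rats were collagenase-digested and cultured 48 h with NGF. Cells loaded with 5 μM Fluo-4AM and 0.02% pluronic in HEPES-buffered HBSS pH 7.4 for 1 h at 37°C, then perfused at rt. Compound given at 10 μM final (from 10 mM DMSO stock) as 10 s pulses. Capsaicin and 40 mM KCl (10 s, viability) also applied. Signal is peak minus baseline fluorescence; a response is >20% over baseline.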

[8] = target: Lysophosphatidic acid receptor 1 (Rattus norvegicus) (UniProt P61794); assay: Induction of LPA1 receptor desensitization in Wistar rat DRG neurons assessed as reduction in neuronal activity at 10 uM treated for 15 secs twice with 4 mins interval in presence of capsaicin by microelectrode Array; outline: as §1
[9] = target: Lysophosphatidic acid receptor 1 (Rattus norvegicus) (UniProt P61794); assay: Agonist activity at LPA1 receptors in Wistar rat DRG neurons assessed as increase in neuronal activity at 10 uM incubated for 15 secs in presence of capsaicin by Microelectrode Array; outline: as §1
[10] = target: Lysophosphatidic acid receptor 1 (Rattus norvegicus) (UniProt P61794); assay: Agonist activity at LPA1 receptors in Wistar rat DRG neurons assessed as increase in neuronal activity at 10 uM incubated for 15 secs in presence of capsazepine by Microelectrode Array; outline: as §1
[11] = target: Lysophosphatidic acid receptor 1 (Rattus norvegicus) (UniProt P61794); assay: Agonist activity at LPA1 receptors in Wistar rat DRG neurons assessed as increase in calcium influx at 10 uM measured after 10 secs in presence of capsaicin by Fluo-4 NW dye based inverted microscopic method; format: functional; outline: as §2
[12] = target: T1, Lysophosphatidic acid receptor 1; assay: Binding affinity to LPA1 receptor (unknown origin) by cell-based backscattering interferometry
[13] = target: T1, Lysophosphatidic acid receptor 1; assay: Agonist activity at recombinant human full-length LPA1 receptor expressed in dhfr- deficient CHO cells assessed as increase in intracellular calcium flux measured for 1 min by fluo-3AM dye based FLIPR assay; format: functional, cell-based

Lysophosphatidic acid receptor 1 (Rattus norvegicus), sequence (P61794 whole entry, the tested form may be a part): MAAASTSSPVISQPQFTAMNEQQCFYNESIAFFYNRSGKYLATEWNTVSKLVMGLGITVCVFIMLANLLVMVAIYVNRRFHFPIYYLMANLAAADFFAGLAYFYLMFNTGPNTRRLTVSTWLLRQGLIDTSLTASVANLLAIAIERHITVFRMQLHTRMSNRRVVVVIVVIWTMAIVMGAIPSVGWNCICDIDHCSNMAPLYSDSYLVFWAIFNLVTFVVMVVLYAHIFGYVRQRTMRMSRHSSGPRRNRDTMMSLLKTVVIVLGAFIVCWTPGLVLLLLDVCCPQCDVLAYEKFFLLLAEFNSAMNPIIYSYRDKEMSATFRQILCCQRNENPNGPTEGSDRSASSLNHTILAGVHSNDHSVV
T1 sequence (Q92633 whole entry): as the sequence (P61794 whole entry, the tested form may be a part) above, with A4I, S8I, Q22P, Y40H, V61I, D193E, H194N, V269I, N331S, N335T counted along it

Row | Structure (SMILES) | Activity [1] | also measured
1 | O=C(CCCCCCCCCc1ccccc1)OC[C@@H]1CC(F)(C(=O)O)C(=O)O1 (stereo partly drawn) | inactive | 
2 | O=C(CCCCCCCCCCCCc1ccc(-c2ccccc2)cc1)OC[C@@H](O)COP(=O)(O)O |  | EC50 [2]: 19 µM
3 | CCCCCC/C=C\CCCCCCCC(=O)OC[C@@H]1C[C@@](F)(C(=O)O)C(=O)O1 | inactive | 
4 | O=C(CCCCCCCCCc1ccccc1)O[C@H](CBr)COP(=O)(O)O |  | remaining at 8 h [3]: > 85%; remaining at 8 h [4]: > 85%
5 | CCCCCCCC/C=C\CCCCCCCC(=O)OCCCC(C(=O)O)C(=O)O | inactive | 
6 | O=C(CCCCCCCCCCc1ccccc1)O[C@H](CBr)COP(=O)(O)O | inactive | 
7 | COc1cc(CNC(=O)CCCC/C=C/C(C)C)ccc1O |  | Activity [5]: Active
8 | CO[C@H](COC(=O)CCCCCCCCCc1ccccc1)CC(F)(C(=O)O)C(=O)O | inactive | 
9 | CCCCCCCCCC/C=C\CCCCCCCC(=O)OC[C@@H](O)COP(=O)(O)O | inactive | 
10 | CCCCCCCC/C=C\CCCCCCCC(=O)OC[C@@H](O)COc1ccc(B(O)O)cc1 | inactive | 
11 | CCCCCCCC/C=C\CCCCCCCC(=O)O[C@H](CBr)COP(=O)(O)O |  | EC50 [2]: 3.2 µM
12 | CCCCCCCC/C=C\CCCCCCCC(=O)OC[C@@H]1CC(C(=O)O)C(=O)O1 (stereo partly drawn) | inactive | 
13 | CCCCCCCC/C=C\CCCCCCCC(=O)OC[C@@H](O)Cc1nnn[nH]1 | inactive | 
14 | CCCCCCCC/C=C\CCCCCCCC(=O)OC[C@@H](O)COP(=O)(O)O [LYSOPHOSPHATIDIC ACID] |  | Activity [6]: Active; Activity [7]: Active; Activity [8]: Active; Activity [9]: Active; Activity [10]: Active; EC50 [2]: 0.83 µM; Activity [11]: Active; Kd [12]: 0.0056 µM
15 | CCCCCC/C=C\CCCCCCCC(=O)OC[C@@H]1C[C@](F)(C(=O)O)C(=O)O1 | inactive | 
16 | O=C(CCCCCCCc1ccccc1)OC[C@@H](O)COP(=O)(O)O | inactive | 
17 | CCCCCCCC/C=C\CCCCCCCC(=O)OC[C@@H](O)COCC(=O)O | inactive | 
18 | CC1CCC2(C)c3[nH]c4ccccc4c3CCN2C1 (stereo not drawn) |  | EC50 [13]: 3.6 µM
19 | O=C(CCCCCCc1ccc(-c2ccccc2)cc1)OC[C@@H](O)COP(=O)(O)O | inactive | 
20 | O=C(CCCCCCCCc1ccccc1)O[C@H](CBr)COP(=O)(O)O | inactive | 
21 | O=C(CCCCCCc1ccccc1)OC[C@@H](O)COP(=O)(O)O | inactive | 
22 | O=C(CCCCCCCCCCCCCCc1ccccc1)OC[C@@H](O)COP(=O)(O)O | inactive | 
23 | CCCCCCCC/C=C\CCCCCCCC(=O)OCCCC(F)(C(=O)O)C(=O)O | inactive | 
24 | CCCCCC/C=C\CCCCCCCC(=O)O[C@H](CBr)COP(=O)(O)O | inactive | 
25 | CCCCCCCC/C=C\CCCCCCCC(=O)NC[C@H](CC(F)(C(=O)O)C(=O)O)OC | inactive | 
